How the values were obtained:
hERG = hERG (Homo sapiens, UniProt Q12809); test: Inhibition of human ERG expressed in HEK293 cells at 3 uM by patch clamp assay; type: cell-based; conditions: HEK293 cells expressing hERG
How it was run: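 HEK293 cells stably expressing hERG, whole-cell currents recorded by automated patch clamp in extracellular solution (mM: 150 NaCl, 4 KCl, 1 MgCl2, 1.8 CaCl2, 10 HEPES, 5 glucose, pH 7.4). Vehicle (0.1% DMSO) applied for 5 min, then compound at 0.1, 0.3 and 3 μM, each applied twice (n = 3). Effect taken after 5 min as the mean current of three pulses; residual current compared with vehicle.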

[1] = Drug metabolism in mouse liver microsomes at 5 uM after 15 mins; type: ADME, Microsome; conditions: read-out: Drug metabolism
[2] = target: T1, Metabotropic glutamate receptor 2 (Homo sapiens, UniProt Q14416); test: Positive allosteric modulator activity at human mGlu2R expressed in CHO cells incubated for 30 mins by [35S]GTPgammaS binding assay relative to control; type: functional, cell-based
Target sequence in this assay (Q14416 19-872 limits assumed): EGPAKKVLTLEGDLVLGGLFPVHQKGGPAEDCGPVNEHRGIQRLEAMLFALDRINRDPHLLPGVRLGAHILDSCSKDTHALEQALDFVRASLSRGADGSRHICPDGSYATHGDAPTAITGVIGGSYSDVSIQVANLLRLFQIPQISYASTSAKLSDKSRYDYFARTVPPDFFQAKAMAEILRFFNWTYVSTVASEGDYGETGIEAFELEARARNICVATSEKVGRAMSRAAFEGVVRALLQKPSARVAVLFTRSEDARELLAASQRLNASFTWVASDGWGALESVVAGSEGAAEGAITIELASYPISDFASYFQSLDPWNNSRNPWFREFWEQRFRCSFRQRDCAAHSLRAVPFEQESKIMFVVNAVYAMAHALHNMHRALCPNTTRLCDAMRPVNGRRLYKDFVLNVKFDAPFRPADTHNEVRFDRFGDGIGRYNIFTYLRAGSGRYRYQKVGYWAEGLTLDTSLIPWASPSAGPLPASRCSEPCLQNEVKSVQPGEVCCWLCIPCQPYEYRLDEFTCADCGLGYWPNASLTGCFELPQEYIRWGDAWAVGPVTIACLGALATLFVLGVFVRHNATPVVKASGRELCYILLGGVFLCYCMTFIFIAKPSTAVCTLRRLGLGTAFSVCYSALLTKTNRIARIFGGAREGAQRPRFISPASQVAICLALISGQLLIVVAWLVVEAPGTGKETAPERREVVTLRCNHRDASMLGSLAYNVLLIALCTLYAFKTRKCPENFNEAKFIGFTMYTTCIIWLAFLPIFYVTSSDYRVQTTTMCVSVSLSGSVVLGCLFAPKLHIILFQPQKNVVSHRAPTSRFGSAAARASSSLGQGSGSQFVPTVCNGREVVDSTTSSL

[3] = Drug metabolism in human liver microsomes at 5 uM after 15 mins; type: ADME, Microsome; conditions: read-out: Drug metabolism
How it was run: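 Compound at 5 μM incubated 15 min with human liver microsomes; read-out is % of compound metabolized. Values are the mean of at least two experiments.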

[4] = target: T1, Metabotropic glutamate receptor 2; test: Positive allosteric modulator activity at human mGlu2R expressed in CHO cells incubated for 30 mins by [35S]GTPgammaS binding assay; type: functional, cell-based
Target sequence in this assay (Q14416 whole entry): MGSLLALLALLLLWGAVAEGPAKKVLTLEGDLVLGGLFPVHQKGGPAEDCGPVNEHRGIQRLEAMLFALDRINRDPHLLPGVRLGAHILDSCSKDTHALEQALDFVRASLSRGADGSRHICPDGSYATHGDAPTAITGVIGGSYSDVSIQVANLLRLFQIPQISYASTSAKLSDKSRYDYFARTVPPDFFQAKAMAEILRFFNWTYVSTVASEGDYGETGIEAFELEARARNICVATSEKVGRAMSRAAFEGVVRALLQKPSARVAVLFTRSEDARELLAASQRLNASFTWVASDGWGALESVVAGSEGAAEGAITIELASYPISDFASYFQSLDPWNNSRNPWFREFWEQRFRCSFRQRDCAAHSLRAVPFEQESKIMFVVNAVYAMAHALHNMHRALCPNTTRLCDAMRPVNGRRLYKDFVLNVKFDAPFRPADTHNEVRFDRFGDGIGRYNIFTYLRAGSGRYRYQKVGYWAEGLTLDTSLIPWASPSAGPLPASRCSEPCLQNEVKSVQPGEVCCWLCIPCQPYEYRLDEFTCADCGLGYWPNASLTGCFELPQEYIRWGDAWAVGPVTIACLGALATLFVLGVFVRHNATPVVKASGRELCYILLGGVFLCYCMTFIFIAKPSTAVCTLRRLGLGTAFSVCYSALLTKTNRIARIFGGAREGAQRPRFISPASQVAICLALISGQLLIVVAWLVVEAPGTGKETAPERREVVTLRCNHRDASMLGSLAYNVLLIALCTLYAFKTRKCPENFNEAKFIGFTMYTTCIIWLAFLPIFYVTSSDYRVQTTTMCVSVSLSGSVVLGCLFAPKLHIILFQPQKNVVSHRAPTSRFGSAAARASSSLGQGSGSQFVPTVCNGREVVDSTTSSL

[5] = Ratio of drug level in brain to plasma in Swiss mouse at 10 mg/kg, sc administered as single dose measured 1 hr post dose; type: ADME, organism-based; design: dose 10 mg/kg, route subcutaneous; conditions: read-out: BPR
How it was run: (§1)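 Swiss mice given a single 10 mg/kg sc dose at 1 mg/mL in 20% HP-β-CD + HCl solution, pH 4. Brain and plasma levels taken 1 h post dose. Values are geometric means of at least two runs.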

[6] = Drug level in Swiss mouse brain at 10 mg/kg, sc administered as single dose measured 1 hr post dose; type: ADME, organism-based; design: dose 10 mg/kg, route subcutaneous; conditions: read-out: Drug uptake; how it was run: as §1
[7] = Plasma concentration in Swiss mouse at 10 mg/kg, sc administered as single dose measured 1 hr post dose; type: ADME, organism-based; design: dose 10 mg/kg, route subcutaneous; how it was run: as §1
[8] = AUC (0 to infinity) in Sprague-Dawley rat at 10 mg/kg, po; type: ADME, organism-based; design: time infinity, dose 10 mg/kg, route oral; conditions: plasma
[9] = Tmax in Sprague-Dawley rat at […], iv or 10 mg/kg, po; type: ADME, organism-based; conditions: in vivo
[10] = Clearance in Sprague-Dawley rat at […], iv; type: ADME, organism-based; design: dose 2.5 mg/kg, route intravenous; conditions: in vivo
[11] = Oral bioavailability in Sprague-Dawley rat at 10 mg/kg; type: ADME, organism-based; conditions: in vivo
[12] = Volume of distribution at steady state in Sprague-Dawley rat at […], iv or 10 mg/kg, po; type: ADME, organism-based; conditions: in vivo, read-out: Vdss
[13] = Cmax in Sprague-Dawley rat at […], iv or 10 mg/kg, po; type: ADME, organism-based; conditions: in vivo
[14] = Half life in Sprague-Dawley rat at […], iv; type: ADME, organism-based; design: dose 2.5 mg/kg, route intravenous; conditions: in vivo

hERG, sequence (Q12809 whole entry): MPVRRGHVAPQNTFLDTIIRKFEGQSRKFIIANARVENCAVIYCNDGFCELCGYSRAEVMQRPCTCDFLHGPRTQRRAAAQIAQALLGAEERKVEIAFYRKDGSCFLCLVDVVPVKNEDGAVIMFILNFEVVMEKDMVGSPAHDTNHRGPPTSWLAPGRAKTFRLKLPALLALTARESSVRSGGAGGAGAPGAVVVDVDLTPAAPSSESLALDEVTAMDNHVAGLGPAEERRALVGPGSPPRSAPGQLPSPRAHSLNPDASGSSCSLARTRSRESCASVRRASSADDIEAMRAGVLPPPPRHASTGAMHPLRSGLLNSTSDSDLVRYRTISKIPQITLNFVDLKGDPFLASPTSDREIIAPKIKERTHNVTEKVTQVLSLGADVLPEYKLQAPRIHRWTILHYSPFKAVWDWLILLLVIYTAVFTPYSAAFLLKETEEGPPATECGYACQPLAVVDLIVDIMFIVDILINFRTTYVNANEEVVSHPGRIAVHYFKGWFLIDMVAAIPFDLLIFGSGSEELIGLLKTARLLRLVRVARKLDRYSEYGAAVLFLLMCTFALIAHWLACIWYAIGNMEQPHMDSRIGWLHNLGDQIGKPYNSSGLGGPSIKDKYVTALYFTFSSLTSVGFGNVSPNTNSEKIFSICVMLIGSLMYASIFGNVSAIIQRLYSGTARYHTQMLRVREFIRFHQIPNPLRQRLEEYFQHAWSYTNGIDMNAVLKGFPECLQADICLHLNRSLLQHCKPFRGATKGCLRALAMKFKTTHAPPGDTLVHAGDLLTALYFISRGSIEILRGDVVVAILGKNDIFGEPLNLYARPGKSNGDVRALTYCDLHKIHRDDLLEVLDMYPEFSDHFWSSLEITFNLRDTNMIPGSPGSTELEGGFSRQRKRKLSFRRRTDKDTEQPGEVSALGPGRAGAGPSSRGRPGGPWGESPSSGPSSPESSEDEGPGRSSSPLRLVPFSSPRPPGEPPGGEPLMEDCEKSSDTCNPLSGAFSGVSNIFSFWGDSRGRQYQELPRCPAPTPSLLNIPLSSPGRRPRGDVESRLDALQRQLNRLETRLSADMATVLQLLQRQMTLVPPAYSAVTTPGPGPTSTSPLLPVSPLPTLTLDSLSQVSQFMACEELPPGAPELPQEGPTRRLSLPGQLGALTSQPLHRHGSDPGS

| Structure (SMILES) | inhibition at 3 µM (hERG) [%] | metabolised at […], 5 µM [1] [%] | Emax [2] [%] | metabolised at […], 5 µM [3] [%] | EC50 [4] [nM] | Kp at 1 h [5] | concentration at 1 h [6] [ng/mL] | concentration at 1 h [7] [ng/mL] | AUC(0-inf) [8] [ng·h/mL] | Tmax [9] [h] | clearance [10] [mL/min/kg] | bioavailability [11] [%] | Vd [12] [L/kg] | Cmax [13] [ng/mL] | half-life [14] [h] |
| --- | --- | --- | --- | --- | --- | --- | --- | --- | --- | --- | --- | --- | --- | --- | --- |
| FC(F)(F)c1c(N2CCC(F)(c3ccccc3)CC2)ccn2c(CC3CC3)nnc12 | 84 | 13 | 292 | 18 |  |  |  |  |  |  |  |  |  |  |  |
| COCc1nnc2c(C#N)c(N3CCC(c4ccccc4)CC3)ccn12 |  | 31 | 196 | 12 | 468 |  |  |  |  |  |  |  |  |  |  |
| Clc1c(N2CCC(c3ccccc3)CC2)ccn2c(CC3CC3)nnc12 | 99 |  | 343 | 56 |  | 1.4 | 3830 | 2660 |  |  |  |  |  |  |  |
| FC(F)(F)C1(c2ccccc2)CCN(c2ccn3c(CC4CC4)nnc3c2Cl)CC1 | 42 | 41 | 243 | 56 |  | 1.6 |  |  | 1160 | 1.3 | 77 | 53 | 5.1 | 289 | 2.1 |
| FC(F)(F)Cc1nnc2c(Cl)c(N3CCC(F)(c4ccccc4)CC3)ccn12 | 42 | 25 | 310 | 39 |  | 1.4 |  |  | 5990 | 1.7 | 18 | 63 | 1.9 | 807 | 2.6 |
| FC(F)(F)Cc1nnc2c(Cl)c(N3CCC(c4ccccc4)CC3)ccn12 | 71 | 8 | 300 | 13 | 55 | 1.8 | 2090 | 1160 |  |  |  |  |  |  |  |
| N#Cc1c(N2CCC(c3ccccc3)CC2)ccn2c(CN3CCCC3)nnc12 |  | 88 | 240 | 38 | 1120 |  |  |  |  |  |  |  |  |  |  |
| CC(C)(C)c1nnc2c(C#N)c(N3CCC(c4ccccc4)CC3)ccn12 |  |  | 207 |  | 1230 |  |  |  |  |  |  |  |  |  |  |
| CCc1nnc2c(C#N)c(N3CCC(c4ccccc4)CC3)ccn12 | 20 | 7 | 247 | 11 |  | 0.2 | 135 | 672 |  |  |  |  |  |  |  |
| Clc1c(N2CCN(c3ccccc3)CC2)ccn2c(CC3CC3)nnc12 |  | 53 | 308 | 62 | 944 |  |  |  |  |  |  |  |  |  |  |
| CCCCc1nnc2c(C(F)(F)F)c(N3CCC(c4ccccc4)CC3)ccn12 | 91 | 54 | 364 | 33 |  |  |  |  |  |  |  |  |  |  |  |
| FC(F)(F)c1c(N2Cc3ccccc3C2)ccn2c(CC3CC3)nnc12 |  | 89 | 330 | 50 | 400 |  |  |  |  |  |  |  |  |  |  |
| CCc1nnc2c(Cl)c(N3CCC(c4ccccc4)CC3)ccn12 | 43 | 39 | 262 | 57 | 386 |  |  |  |  |  |  |  |  |  |  |
| FC(F)(F)c1c(N2CCC(c3cccnc3)CC2)ccn2c(CC3CC3)nnc12 |  | 78 | 268 | 31 | 519 |  |  |  |  |  |  |  |  |  |  |
| N#Cc1c(N2CCC(c3ccccc3)CC2)ccn2c(CC3CC3)nnc12 |  | 25 | 278 | 6 |  |  |  |  |  |  |  |  |  |  |  |
| FC(F)(F)c1c(N2CCc3ccccc3C2)ccn2c(CC3CC3)nnc12 |  | 86 | 278 | 52 | 149 |  |  |  |  |  |  |  |  |  |  |
| Fc1ccc(C2CCN(c3ccn4c(CC5CC5)nnc4c3C(F)(F)F)CC2)c(F)c1 | 91 | 16 | 306 | 2 | 10 |  |  |  |  |  |  |  |  |  |  |
| CCc1cnc2c(C#N)c(N3CCC(c4ccccc4)CC3)ccn12 |  | 82 | 225 | 74 |  |  |  |  |  |  |  |  |  |  |  |
| N#Cc1c(N2CCC(c3ccccc3)CC2)ccn2c(CC(F)(F)F)nnc12 | 33 | 10 | 277 | 9 |  |  |  |  |  |  |  |  |  |  |  |
| CCc1nnc2c(C(F)(F)F)c(N3CCC(c4ccccc4)CC3)ccn12 | 36 | 42 | 334 | 29 | 116 | 1.3 |  |  | 1010 | 0.7 | 53 | 35 | 1.4 | 359 | 1.9 |
| CCCc1nnc2c(C#N)c(N3CCC(c4ccccc4)CC3)ccn12 |  | 40 | 272 | 25 | 299 |  |  |  |  |  |  |  |  |  |  |
| CCCc1cnc2c(C#N)c(N3CCC(c4ccccc4)CC3)ccn12 |  | 81 | 254 | 74 |  |  |  |  |  |  |  |  |  |  |  |
| FC(F)(F)c1c(N2CCC(c3ccccc3)C2)ccn2c(CC3CC3)nnc12 (racemic) |  | 72 | 175 | 38 | 1230 |  |  |  |  |  |  |  |  |  |  |
| N#Cc1c(N2CCC(c3ccccc3)CC2)ccn2c(CC(F)(F)F)cnc12 |  | 41 | 259 | 24 | 125 |  |  |  |  |  |  |  |  |  |  |

From ChEMBL document CHEMBL2176880 (J Med Chem, 2012)
